Consider one molecule from PMC2034471 (Nucleic Acids Research, 2007).

One data set addresses 35 bp ss. The experiment in a line: EMSA, 35 nt single-stranded DNA. It is filed as binding. Particulars: read-out: Kd, 35 bp ss, without DTT, 50 mM Tris–HCl pH 8.0, 50 mM NaCl, 2 h at 22°C. Put shortly:
(§1)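 35-mer substrates (ss, GT mismatch, nick, gap, 3′-biotinylated duplex) made by annealing oligonucleotides in 10 mM Tris–HCl pH 8, 1 mM EDTA, 200 mM NaCl: 90°C 10 min, then slow cooling. Annealing checked on native gels. 5′-32P kinase labelling at 25°C. Incubation 2 h at 22°C in 50 mM Tris–HCl pH 8.0, 50 mM NaCl, with or without 1 mM DTT. Native 6% gels; phosphor-screen quantification for affinity.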
In general terms: A gel shift assay detects complexes by their altered migration in electrophoresis.

The nature of data set [1]: aggregation / stability of Rad9 fragments in solution. The class given is physicochemical. Particulars: after three days at 0.2 mM and 30°C; MES 50 mM, NaCl 50 mM, 2 mM TCEP, pH 6.
For the next data set, the target named is 35 bp Gap. Put plainly: EMSA, 35 bp DNA with gap. The class given is binding. Particulars: read-out: Kd, 35 bp Gap, without DTT, 50 mM Tris–HCl pH 8.0, 50 mM NaCl, 2 h at 22°C. Put shortly:
as §1

Data set [2] relates to 146 bp double-stranded DNA. Put plainly: EMSA, 146 bp ds DNA. The class given is binding. Conditions: DNA 26 nM, 2- to 128-fold molar excess of protein. Put shortly: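 146 bp fragment made by PCR on a pUC(357.4) digest template and 5′-end labelled with 32P-ATP/T4 polynucleotide kinase at 37°C. Protein fragments incubated with labelled DNA for 2 h at 22°C in 50 mM Tris–HCl pH 8.0, 1 mM EDTA, 1 mM AEBSF, 1 mM DTT, 50 mM NaCl, 0.1% triton X-100. Resolved on pre-run 6% native polyacrylamide (29:1) in 0.5× TEG at 70 V. Complexes detected by autoradiography of dried gels at –80°C.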

Data set [3] concerns the target 35 bp double-stranded DNA. The experiment in a line: EMSA, 35 bp ds DNA. Particulars: read-out: Kd, 35 bp ds, without DTT, 50 mM Tris–HCl pH 8.0, 50 mM NaCl, 2 h at 22°C, DNA 26 nM. It is filed as binding.
The conditions of data set [4]: ref [23]; cited from earlier work.
The target of data set [5] is 211 bp double-stranded DNA. The experiment in a line: EMSA, 211 bp ds DNA. It is filed as binding. Conditions: read-out: Kd, 211 bp ds, with 1 mM DTT, 50 mM Tris–HCl pH 8.0, 50 mM NaCl, 0.1% triton X-100, 2 h at 22°C, phosphor screen. The method in brief: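 211 bp fragment PCR-amplified from a DraI/BamHI digest of pUC(357.4) and 5′-32P end-labelled with T4 kinase at 37°C. Binding ran 2 h at 22°C in Tris–HCl pH 8.0 buffer with EDTA, AEBSF, 1 mM DTT, 50 mM NaCl and 0.1% triton X-100. Gels were 6% native polyacrylamide in 0.5× TEG at 70 V. Dried gels went onto a phosphor screen, and radioactive signals were quantified for affinity.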

In a further data set the target is 35 bp Nick. Put plainly: EMSA, 35 bp DNA with nick. Particulars: read-out: Kd, 35 bp Nick, without DTT, 50 mM Tris–HCl pH 8.0, 50 mM NaCl, 2 h at 22°C. The class given is binding. Put shortly: as §1
Data set [6] deals with 35 bp ds with a 3′ terminal biotin. Put plainly: EMSA, 35 bp ds DNA with one 3′ terminal biotin. The class given is binding. The method in brief: as §1
The next data set concerns the target 35 bp mismatch GT. The experiment in a line: EMSA, 35 bp DNA with GT mismatch. It is filed as binding. Particulars: read-out: Kd, 35 bp mismatch GT, without DTT, 50 mM Tris–HCl pH 8.0, 50 mM NaCl, 2 h at 22°C. Put shortly:
as §1

B1: ScRad9[754–947]: fragment 754–947 of Saccharomyces cerevisiae Rad9, tandem tudor domain (protein)
chain: GKDSKEQSYVFPEGIRTADNSFLSKDDIIFGNAVWCQYTWNYKFYPGILLEVDTNQDGCWIYFETGRSLTKDEDIYYLDIRIGDAVTFDGNEYVVVGLECRSHDLNIIRCIRGYDTVHLKKKNASGLLGKRTLIKALSSISLDLSEWAKRAKIILEDNEKNKGDAYRYLRHPIRGRKSMTNVLSPKKHTDDEKD
For B1, the dissociation constant (Kd) was determined as 2500 ± 180 nM on 35 bp ss; 960 ± 130 nM on 35 bp Gap; 960 ± 80 nM in data set [3]; 500 ± 70 nM in [5]; 620 ± 60 nM on 35 bp Nick; 830 ± 50 nM in data set [6] (read-out: Kd, 35 bp ds with a 3′ terminal biotin, EMSA, with 1 mM DTT, 50 mM Tris–HCl pH 8.0, 50 mM NaCl, 2 h at 22°C). The Kd on 35 bp mismatch GT was determined as 890 ± 70 nM. In addition, the “fraction of fragment aggregated” value in data set [1] was 50%. Also, the “interaction with 146 bp ds DNA by gel retardation” value in data set [2] is listed as “forms complexes”. The heat transition midpoint in [4] was 52 °C. The “effect of biotin on affinity for the oligonucleotide” value in [6] (35 bp ds, biotinylated at one or two 3′-OH ends, no streptavidin) is on record as “does not modify the affinity”.

One may read the Kd as the concentration at which binding is half-saturated.
